Assays:
[1] = Toxicity in human erythrocytes assessed as hemolysis at 25 uM after 24 hrs by spectrophotometry; assay type: cell-based, Erythrocyte; details: read-out: Activity
How it was run: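 Citrated human blood was washed repeatedly in ice-cold PBS and made into a 2% w/v suspension. It was mixed 1:1 with compound in PBS and incubated 24 h at 37 °C. Supernatant hemoglobin was read at 405 nm. Percent hemolysis = (A at 24 h − A at 0 h) / water-lysis A × 100. Water gave 100% lysis, PBS served as negative control. Run in quintuplicate.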

[2] = test system: Trypanosoma cruzi; assay: Antitrypanosomal activity against Trypanosoma cruzi Tulahuen 2 epimastigotes assessed as inhibition of parasite growth at 25 uM after 5 days by spectrophotometric analysis; assay type: functional; details: Tulahuen 2, 120 h, read-out: GI
How it was run: (§1)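 Tulahuen 2 epimastigotes were grown in BHI-Tryptose with 5% fetal calf serum at 28 °C, harvested in late log phase and seeded at 2 × 10^6/mL. Compound came from DMSO stock (final DMSO ≤1%, vehicle control). A590 was read at day 0 and day 5, and % inhibition was taken against the control. IC50 was the concentration halving control absorbance. Values are the mean of three experiments.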

[3] = test system: Trypanosoma cruzi; assay: Antitrypanosomal activity against Trypanosoma cruzi Tulahuen 2 epimastigotes assessed as inhibition of parasite growth after 5 days by spectrophotometric analysis; assay type: functional, organism-based; details: Tulahuen 2, 120 h; how it was run: as §1
[4] = Selectivity index, ratio of growth inhibition of Trypanosoma cruzi Tulahuen 2 epimastigotes at 25 uM to hemolysis of human erythrocytes at 25 uM
How it was run: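 This is a ratio of two values. One is the % epimastigote growth inhibition (A590, day 5 versus day 0, against a DMSO control). The other is the % erythrocyte lysis (A405 after 24 h at 37 °C, relative to water lysis). Both are measured at the same compound concentration.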

[5] = target: Cruzipain (Trypanosoma cruzi) (UniProt P25779); assay: Inhibition of Trypanosoma cruzi cruzipain using Z-Phe-Arg-AMC as substrate at 100 uM preincubated for 5 mins before substrate addition measured after 10 mins by spectrofluorometry
How it was run: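 Cruzipain was preincubated 5 min at room temperature with compound in 50 mM PBS pH 7.3 or acetate buffer pH 5.3 containing 5 mM DTT. Z-Phe-Arg-AMC was then added. Fluorescence (ex 380/em 460 nm) was followed 10 min at room temperature. Final DMSO was ≤10%, the solvent-only control was used, and a reference thiosemicarbazone inhibitor was included. Values are means of at least three experiments.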

Sequence of Cruzipain (Trypanosoma cruzi) (P25779 123-467 limits assumed): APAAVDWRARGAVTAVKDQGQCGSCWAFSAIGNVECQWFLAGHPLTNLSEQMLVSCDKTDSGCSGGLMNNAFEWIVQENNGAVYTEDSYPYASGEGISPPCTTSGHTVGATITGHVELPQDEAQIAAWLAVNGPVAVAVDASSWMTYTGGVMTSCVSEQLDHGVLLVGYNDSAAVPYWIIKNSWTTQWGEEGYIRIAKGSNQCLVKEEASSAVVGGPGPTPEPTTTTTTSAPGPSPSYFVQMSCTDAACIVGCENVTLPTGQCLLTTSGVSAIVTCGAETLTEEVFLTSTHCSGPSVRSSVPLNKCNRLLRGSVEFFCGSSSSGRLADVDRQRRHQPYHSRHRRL

IC50 [3] [µM]	inhibition [5] [%]	Structure (SMILES)	hemolysis at 24 h, 25 µM [1] [%]	inhibition of growth at 25 µM [2] [%]	Ratio [4]
0.152		C[C@@H]1[C@H](O)[C@@H](C)/C=C/C=C/C=C/C=C/C=C/C=C/C=C/[C@H](O[C@@H]2O[C@H](C)[C@@H](O)[C@H](N)[C@@H]2O)C[C@@H]2O[C@](O)(C[C@@H](O)C[C@@H](O)[C@H](O)CC[C@@H](O)C[C@@H](O)CC(=O)O[C@H]1C)C[C@H](O)[C@H]2C(=O)O [AMPHOTERICIN B]	100	100	1
> 50	24	NC(=S)N/N=C1\CCc2ccc([N+](=O)[O-])cc21	0.1	3.1	310
25		Cc1cc(Br)c(C)c2c1/C(=N/NC(N)=S)CC2	2.4	51	21.2
5.9		Cc1ccc(NC(=S)N/N=C2\CCc3ccccc32)cc1	1.6	76	47.5
7.5		COc1ccc2c(c1)CC/C2=N\NC(N)=S	0.8	92.1	115.1
6.2	9.8	COc1cccc2c1CC/C2=N\NC(N)=S	1	84.2	84.2
> 50		NC(=S)N/N=C1\CCc2cc(Cl)ccc21	0.1	1.7	170
> 50		Cc1cc2c(c(C)c1Cl)/C(=N/NC(N)=S)CC2	2.8	14.4	5.1
7.8		Cc1cc2c(c(C)c1Cl)CC/C2=N\NC(N)=S	0.1	83.7	837
1	67	COc1cc2c(cc1OC)/C(=N/NC(=S)Nc1ccc(Cl)cc1)CC2	0.1	77	770
4		Cc1cccc2c1CC/C2=N\NC(N)=S	0.1	98.5	985
7.7		S=C(N/N=C1\CCc2ccccc21)Nc1ccccc1	2.7	69.6	25.8
> 50	1.7	COc1cc2c(cc1OC)/C(=N/NC(N)=S)CC2	0.1	19	190
5.7		Cc1cc(C)c2c(c1Br)CC/C2=N\NC(N)=S	7.7	100	12.9
8.3		NC(=S)N/N=C1\CCc2cc(F)ccc21	0.2	84.2	421
1.8	61	COc1ccc2c(c1OC)CC/C2=N\NC(N)=S	0.1	98.9	989
3.6		Cc1ccc2c(c1)CC/C2=N\NC(N)=S	0.5	100	200
2.3		NC(=S)N/N=C1\CCc2cc(Br)ccc21	2.4	98.8	41.2
18.6		NC(=S)N/N=C1\CCc2ccccc21	0.2	80.8	404
		CC1CS(=O)(=O)CCN1/N=C/c1ccc([N+](=O)[O-])o1 (centres undefined) [NIFURTIMOX]		100	
7.5	0	COc1ccc2c(c1)/C(=N/NC(N)=S)CC2	7.5	100	13.3
3		COc1cc2c(cc1OC)/C(=N/NC(=S)Nc1ccc(C)cc1)CC2	4.2	77.7	18.5
1	0	COc1cc2c(cc1OC)/C(=N/NC(=S)Nc1ccccc1)CC2	0.4	67.5	168.8
	100	CC/C(=N\N=C(\N)S)c1cccc(Br)c1			
25		S=C(N/N=C1\CCc2ccccc21)Nc1ccc(Cl)cc1	0.1	50.8	508
4.3		Cc1cc(C)c2c(c1)CC/C2=N\NC(N)=S	0.1	66.5	665
> 50		NC(=S)N/N=C1\CCc2c1cccc2[N+](=O)[O-]	4.5	22	4.9

Source: ChEMBL document CHEMBL1914328, “Thiosemicarbazones derived from 1-indanones as new anti-Trypanosoma cruzi agents” (Bioorg Med Chem, 2011)
